Measurements taken from ChEMBL document CHEMBL1687824, “Overexpression of patA and patB, which encode ABC transporters, is associated with fluoroquinolone resistance in clinical isolates of Streptococcus pneumoniae” (2011).
≈ marks a conversion by molar mass, not a printed value.

Experiments:
Type in all cases: functional
[1] = test system: Streptococcus pneumoniae; test: Antibacterial activity against wild type Streptococcus pneumoniae M4 NCTC 7465 type 1 by standardized agar doubling dilution method
Method in brief: (§1)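 MIC by agar doubling dilution following BSAC guidelines. Strains grown in brain heart infusion broth 24 h at 37°C in 5% CO2. Where an efflux pump inhibitor applies, MIC redetermined with reserpine at 20 μg/ml or sodium orthovanadate at 50 μM. Synergy taken as a fall in MIC of ≥2 dilutions with inhibitor present. Dye resistance defined relative to R6 (both dyes ≥2 dilutions higher).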

[2] = test system: Streptococcus pneumoniae; test: Antibacterial activity against dye-resistant Streptococcus pneumoniae by standardized agar doubling dilution method in presence of 20 ug/ml reserpine efflux pump inhibitor; method in brief: as §1
[3] = test system: Streptococcus pneumoniae; test: Antibacterial activity against fluoroquinolone, dye-susceptible Streptococcus pneumoniae by standardized agar doubling dilution method; method in brief: as §1
[4] = test system: Streptococcus pneumoniae; test: Antibacterial activity against fluoroquinolone, dye-resistant Streptococcus pneumoniae M74 overexpressing patA, patB by standardized agar doubling dilution method; method in brief: as §1
[5] = test system: Streptococcus pneumoniae; test: Antibacterial activity against Streptococcus pneumoniae M305 overexpressing patA, patB and inactivated patB with single mutation by standardized agar doubling dilution method
Method in brief: (§2)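 MICs determined by BSAC standardized agar doubling dilution. Strains were grown in brain heart infusion broth for 24 h at 37°C in 5% CO2. Inhibitor arms had reserpine at 20 μg/ml or sodium orthovanadate at 50 μM in the agar. Mutants were made by transforming magellan2 insertion amplimers into clinical isolates and selecting on spectinomycin 100 mg/liter, with a no-DNA spontaneous-mutation control.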

[6] = test system: Streptococcus pneumoniae; test: Antibacterial activity against fluoroquinolone, dye-resistant Streptococcus pneumoniae M296 overexpressing patA, patB by standardized agar doubling dilution method; method in brief: as §1
[7] = test system: Streptococcus pneumoniae; test: Antibacterial activity against fluoroquinolone-resistant Streptococcus pneumoniae M83 FQ-R overexpressing patA, patB by standardized agar doubling dilution method
Method in brief: (§3)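 Clinical S. pneumoniae isolates grown in BHI broth 24 h at 37°C in 5% CO2. MICs by agar doubling dilution per BSAC guidelines, alone or with efflux inhibitor reserpine (20 μg/ml) or sodium orthovanadate (50 μM). Synergy defined as ≥2-dilution MIC reduction in presence of inhibitor.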

[8] = test system: Streptococcus pneumoniae; test: Antibacterial activity against fluoroquinolone-resistant Streptococcus pneumoniae M98 FQ-R overexpressing patA, patB by standardized agar doubling dilution method; method in brief: as §3
[9] = test system: Streptococcus pneumoniae; test: Antibacterial activity against fluoroquinolone, dye-susceptible Streptococcus pneumoniae M295 S overexpressing patA, patB by standardized agar doubling dilution method; method in brief: as §1
[10] = test system: Streptococcus pneumoniae; test: Antibacterial activity against Streptococcus pneumoniae M309 overexpressing patA, patB and inactivated patB with single mutation by standardized agar doubling dilution method; method in brief: as §2
[11] = test system: Streptococcus pneumoniae; test: Antibacterial activity against Streptococcus pneumoniae M45A overexpressing patA, patB and inactivated patA with single mutation by standardized agar doubling dilution method in presence of 20 ug/ml reserpine efflux pump inhibitor
Method in brief: (§4)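 MICs were determined by BSAC agar doubling dilution in the presence of reserpine at 20 μg/ml. Strains were grown in BHI broth for 24 h at 37°C in 5% CO2, with R6 as control. Synergy was defined as an MIC drop of ≥2 dilutions with the inhibitor.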

[12] = test system: Streptococcus pneumoniae; test: Antibacterial activity against fluoroquinolone, dye-resistant Streptococcus pneumoniae M50 overexpressing patA, patB by standardized agar doubling dilution method in presence of 20 ug/ml reserpine efflux pump inhibitor; method in brief: as §1
[13] = test system: Streptococcus pneumoniae; test: Antibacterial activity against Streptococcus pneumoniae M50B overexpressing patA, patB and inactivated patB with single mutation by standardized agar doubling dilution method in presence of 20 ug/ml reserpine efflux pump inhibitor; method in brief: as §4
[14] = test system: Streptococcus pneumoniae; test: Antibacterial activity against Streptococcus pneumoniae M301 overexpressing patA, patB and inactivated patA with single mutation by standardized agar doubling dilution method in presence of 20 ug/ml reserpine efflux pump inhibitor; method in brief: as §2
[15] = test system: Streptococcus pneumoniae; test: Antibacterial activity against fluoroquinolone, dye-resistant Streptococcus pneumoniae M87 overexpressing patA, patB by standardized agar doubling dilution method in presence of 20 ug/ml reserpine efflux pump inhibitor; method in brief: as §1
[16] = test system: Streptococcus pneumoniae; test: Antibacterial activity against Streptococcus pneumoniae M311 overexpressing patA, patB and inactivated patA with single mutation by standardized agar doubling dilution method in presence of 20 ug/ml reserpine efflux pump inhibitor; method in brief: as §2
[17] = test system: Streptococcus pneumoniae; test: Antibacterial activity against Streptococcus pneumoniae M317 overexpressing patA, patB and inactivated patB with single mutation by standardized agar doubling dilution method in presence of 20 ug/ml reserpine efflux pump inhibitor; method in brief: as §4
[18] = test system: Streptococcus pneumoniae; test: Antibacterial activity against fluoroquinolone-resistant Streptococcus pneumoniae M97 FQ-R overexpressing patA, patB by standardized agar doubling dilution method in presence of 20 ug/ml reserpine efflux pump inhibitor
Method in brief: (§5)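 MIC by agar doubling dilution per BSAC guidelines; strains pregrown in brain heart infusion broth 24 h, 37°C, 5% CO2. MICs measured alone and with efflux pump inhibitors reserpine (20 μg/ml) or sodium orthovanadate (50 μM); synergy defined as ≥2-dilution MIC reduction in presence of inhibitor.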

[19] = test system: Streptococcus pneumoniae; test: Antibacterial activity against Streptococcus pneumoniae M303 overexpressing patA, patB and inactivated patA with single mutation by standardized agar doubling dilution method in presence of 20 ug/ml reserpine efflux pump inhibitor; method in brief: as §2
[20] = test system: Streptococcus pneumoniae; test: Antibacterial activity against Streptococcus pneumoniae M45A overexpressing patA, patB and inactivated patA with single mutation by standardized agar doubling dilution method in presence of 50 uM sodium orthovanadate efflux pump inhibitor
Method in brief: (§6)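 MICs were determined by BSAC agar doubling dilution in the presence of sodium orthovanadate at 50 μM. Cultures were grown in BHI broth for 24 h at 37°C in 5% CO2, with R6 as control. Synergy was defined as an MIC reduction of ≥2 dilutions with the inhibitor present.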

[21] = test system: Streptococcus pneumoniae; test: Antibacterial activity against Streptococcus pneumoniae M310 overexpressing patA, patB and inactivated patB with single mutation by standardized agar doubling dilution method in presence of 50 uM sodium orthovanadate efflux pump inhibitor; method in brief: as §2
[22] = test system: Streptococcus pneumoniae; test: Antibacterial activity against fluoroquinolone-resistant Streptococcus pneumoniae M79 FQ-R overexpressing patA, patB by standardized agar doubling dilution method in presence of 50 uM sodium orthovanadate efflux pump inhibitor; method in brief: as §3
[23] = test system: Streptococcus pneumoniae; test: Antibacterial activity against Streptococcus pneumoniae M317 overexpressing patA, patB and inactivated patB with single mutation by standardized agar doubling dilution method in presence of 50 uM sodium orthovanadate efflux pump inhibitor; method in brief: as §6
[24] = test system: Streptococcus pneumoniae; test: Antibacterial activity against Streptococcus pneumoniae M319 overexpressing patA, patB and inactivated patB with single mutation by standardized agar doubling dilution method in presence of 50 uM sodium orthovanadate efflux pump inhibitor; method in brief: as §6
[25] = test system: Streptococcus pneumoniae; test: Antibacterial activity against fluoroquinolone-resistant Streptococcus pneumoniae M97 FQ-R overexpressing patA, patB by standardized agar doubling dilution method in presence of 50 uM sodium orthovanadate efflux pump inhibitor; method in brief: as §5
[26] = test system: Streptococcus pneumoniae; test: Antibacterial activity against Streptococcus pneumoniae M314 overexpressing patA, patB and inactivated patA with single mutation by standardized agar doubling dilution method in presence of 50 uM sodium orthovanadate efflux pump inhibitor; method in brief: as §2
[27] = test system: Streptococcus pneumoniae; test: Antibacterial activity against Streptococcus pneumoniae M303 overexpressing patA, patB and inactivated patA with single mutation by standardized agar doubling dilution method in presence of 50 uM sodium orthovanadate efflux pump inhibitor; method in brief: as §2
[28] = test system: Streptococcus pneumoniae; test: Antibacterial activity against Streptococcus pneumoniae M309 overexpressing patA, patB and inactivated patB with single mutation by standardized agar doubling dilution method in presence of 50 uM sodium orthovanadate efflux pump inhibitor; method in brief: as §2

O=C(O)c1cn(C2CC2)c2cc(N3CCNCC3)c(F)cc2c1=O [CIPROFLOXACIN]
MIC [1]: 1 µg/mL (≈ 3.02 µM)
MIC90 [2]: 0.5 µg/mL
MIC [3]: 0.25 µg/mL (≈ 0.754 µM)
MIC90 [3]: 0.25 µg/mL (≈ 0.754 µM)
MIC [4]: 64 µg/mL (≈ 193 µM)
MIC [5]: 8 µg/mL (≈ 24.1 µM)
MIC [6]: 2 µg/mL (≈ 6.04 µM)
MIC [7]: 64 µg/mL (≈ 193 µM)
MIC [8]: 32 µg/mL (≈ 96.6 µM)
MIC [9]: 1 µg/mL (≈ 3.02 µM)
MIC [10]: 4 µg/mL (≈ 12.1 µM)
MIC [11]: 1 µg/mL
MIC [12]: 32 µg/mL
MIC [13]: 4 µg/mL
MIC [14]: 8 µg/mL
MIC [15]: 8 µg/mL
MIC [16]: 4 µg/mL
MIC [17]: 8 µg/mL
MIC [18]: 4 µg/mL
MIC [19]: 1 µg/mL
MIC [20]: 1 µg/mL
MIC [21]: 2 µg/mL
MIC [22]: 16 µg/mL
MIC [23]: 8 µg/mL
MIC [24]: 16 µg/mL
MIC [25]: 8 µg/mL
MIC [26]: 8 µg/mL
MIC [27]: 0.12 µg/mL
MIC [28]: 2 µg/mL

CC[n+]1c(-c2ccccc2)c2cc(N)ccc2c2ccc(N)cc21.[Br-] [HOMIDIUM BROMIDE]
MIC [1]: 2 µg/mL
MIC [2]: 0.5 µg/mL
MIC90 [2]: 0.5 µg/mL
MIC90 [3]: 2 µg/mL
MIC [4]: 4 µg/mL
MIC [5]: 0.5 µg/mL
MIC [6]: 8 µg/mL
MIC [7]: 8 µg/mL
MIC [8]: 4 µg/mL
MIC [9]: 2 µg/mL
MIC [10]: 16 µg/mL
MIC [11]: 0.5 µg/mL
MIC [12]: 0.5 µg/mL
MIC [13]: 0.5 µg/mL
MIC [14]: 0.5 µg/mL
MIC [15]: 0.5 µg/mL
MIC [16]: 0.5 µg/mL
MIC [17]: 0.5 µg/mL
MIC [18]: 0.5 µg/mL
MIC [19]: 0.5 µg/mL
MIC [20]: 0.5 µg/mL
MIC [21]: 8 µg/mL
MIC [22]: 0.5 µg/mL
MIC [23]: 0.5 µg/mL
MIC [24]: 0.5 µg/mL
MIC [25]: 1 µg/mL
MIC [26]: 0.5 µg/mL
MIC [27]: 1 µg/mL
MIC [28]: 8 µg/mL
